We go through 3 compounds from article PMC6300982 (Chemosphere, 2015).

Holding throughout (assay type): biochemical
The target in assay [1] is T1, UGT1A3 (Homo sapiens, UniProt P35503).
T1 sequence (P35503 29-534): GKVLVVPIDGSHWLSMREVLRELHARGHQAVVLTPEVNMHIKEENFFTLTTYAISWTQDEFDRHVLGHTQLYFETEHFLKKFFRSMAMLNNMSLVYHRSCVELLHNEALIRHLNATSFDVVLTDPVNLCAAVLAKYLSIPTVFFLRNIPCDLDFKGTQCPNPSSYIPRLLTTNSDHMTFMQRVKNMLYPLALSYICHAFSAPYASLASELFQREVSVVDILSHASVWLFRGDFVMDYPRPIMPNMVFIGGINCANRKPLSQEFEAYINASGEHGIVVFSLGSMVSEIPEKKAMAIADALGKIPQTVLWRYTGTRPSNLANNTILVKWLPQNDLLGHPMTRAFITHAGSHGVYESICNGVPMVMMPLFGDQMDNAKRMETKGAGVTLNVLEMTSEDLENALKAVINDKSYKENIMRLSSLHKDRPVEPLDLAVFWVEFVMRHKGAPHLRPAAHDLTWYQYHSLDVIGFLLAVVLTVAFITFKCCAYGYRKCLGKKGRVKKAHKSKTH
Put plainly: glucuronidation of 4-MU by recombinant enzyme, HPLC-UV.

Another assay deals with T2, UGT1A9 (Homo sapiens, UniProt O60656).
T2 sequence (O60656 26-530): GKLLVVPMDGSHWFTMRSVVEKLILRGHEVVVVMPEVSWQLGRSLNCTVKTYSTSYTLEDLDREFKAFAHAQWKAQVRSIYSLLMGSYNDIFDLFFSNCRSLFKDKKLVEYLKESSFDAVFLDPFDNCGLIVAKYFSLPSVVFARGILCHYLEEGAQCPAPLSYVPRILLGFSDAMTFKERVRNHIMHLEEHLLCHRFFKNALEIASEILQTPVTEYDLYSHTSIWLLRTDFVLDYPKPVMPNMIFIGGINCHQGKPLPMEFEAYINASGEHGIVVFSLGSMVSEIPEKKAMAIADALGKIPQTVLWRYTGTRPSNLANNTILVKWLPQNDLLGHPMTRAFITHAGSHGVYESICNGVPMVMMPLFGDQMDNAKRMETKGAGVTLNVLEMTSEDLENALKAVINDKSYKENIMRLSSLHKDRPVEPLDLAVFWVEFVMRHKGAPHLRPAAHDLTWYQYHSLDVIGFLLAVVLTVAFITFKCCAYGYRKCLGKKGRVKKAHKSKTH
Put plainly: single-concentration. The note with it: read-out: % inhibition at 100 μM.

The target of assay [2] is T1, UGT1A3. Briefly: dose-dependent inhibition of 4-MU glucuronidation, HPLC-UV. The note with it: read-out: % inhibition at 100 μM.
The target in the next assay is T3, UGT2B7 (Homo sapiens, UniProt P16662).
T3 sequence (P16662 24-529): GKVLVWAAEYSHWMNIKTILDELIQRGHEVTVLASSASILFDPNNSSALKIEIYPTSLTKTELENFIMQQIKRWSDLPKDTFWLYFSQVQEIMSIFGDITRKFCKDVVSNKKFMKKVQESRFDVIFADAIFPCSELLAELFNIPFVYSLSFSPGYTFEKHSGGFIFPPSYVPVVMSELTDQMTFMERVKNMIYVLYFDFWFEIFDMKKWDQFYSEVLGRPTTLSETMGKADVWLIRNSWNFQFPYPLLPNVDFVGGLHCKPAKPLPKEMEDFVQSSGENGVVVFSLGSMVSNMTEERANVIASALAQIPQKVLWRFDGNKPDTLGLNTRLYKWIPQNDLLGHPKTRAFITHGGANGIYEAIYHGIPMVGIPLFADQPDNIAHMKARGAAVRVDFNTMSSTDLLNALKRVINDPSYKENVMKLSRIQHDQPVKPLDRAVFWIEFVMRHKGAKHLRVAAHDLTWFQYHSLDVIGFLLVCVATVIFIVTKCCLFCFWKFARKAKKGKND
Put plainly: single-concentration. The note with it: read-out: % inhibition at 100 μM.

The target of assay [3] is T1, UGT1A3. Briefly: inhibition kinetics of 4-MU glucuronidation by recombinant enzyme. In a few lines:
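Insect-cell-expressed human UGT1A3 glucuronidating 4-MU across several substrate and test compound concentrations. Buffer: 5 mM UDPGA, 5 mM MgCl2, 50 mM Tris-HCl pH 7.4. 5 min preincubation, started with UDPGA, 37 °C. 4-MUG quantified by HPLC-UV at 316 nm against internal standard. Dixon and Lineweaver–Burk plots gave inhibition type; Ki from secondary plot of Lineweaver–Burk slopes versus inhibitor concentration.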

The target in a further assay is T4, UGT1A6 (Homo sapiens, UniProt P19224).
T4 sequence (P19224 27-532): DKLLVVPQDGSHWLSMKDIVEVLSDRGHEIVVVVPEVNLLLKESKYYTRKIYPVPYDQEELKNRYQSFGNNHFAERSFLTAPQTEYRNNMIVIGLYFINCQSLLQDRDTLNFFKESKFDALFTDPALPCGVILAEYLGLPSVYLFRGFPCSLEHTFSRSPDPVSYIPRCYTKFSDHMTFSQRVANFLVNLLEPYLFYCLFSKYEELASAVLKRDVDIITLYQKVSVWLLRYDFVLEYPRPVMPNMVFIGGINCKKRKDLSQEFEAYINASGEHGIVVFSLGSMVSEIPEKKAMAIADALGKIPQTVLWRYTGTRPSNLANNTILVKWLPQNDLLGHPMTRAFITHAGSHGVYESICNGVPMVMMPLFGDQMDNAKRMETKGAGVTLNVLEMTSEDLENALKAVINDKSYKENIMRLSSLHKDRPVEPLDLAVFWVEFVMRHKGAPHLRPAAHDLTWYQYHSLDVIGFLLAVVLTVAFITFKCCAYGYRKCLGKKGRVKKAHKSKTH
Put plainly: single-concentration. The note with it: read-out: % inhibition at 100 μM.

The inhibition is the change of the read-out against control, counted positive when it falls. By Ki is commonly meant a measure of affinity in units of concentration, obtained from inhibition or displacement.

SMILES strings stand for the structures.

For `Cc1cc(=O)oc2cc(O)ccc12` [4-MU, 4-Methylμmbelliferone], the “glucuronidation of 4-MU by recombinant enzyme, HPLC-UV” value at UGT1A3 [1] is “Determination of inhibition kinetics of DPhP towards UGT1A3-catalyzed glucuronidation of 4-MU”.

For `CCCCCCCCOC(=O)c1ccccc1C(=O)OCCCCCCCC` [DNOP, di-n-octyl ortho-phthalate], the values for the inhibition at 100 µM on UGT1A9, at UGT1A3 [2] and on UGT2B7 were 45.6%, 41.8% and 48.8%, respectively.

Regarding `O=C(Oc1ccccc1)c1ccccc1C(=O)Oc1ccccc1` [DPhP, diphenyl phthalate], the values for the inhibition at 100 µM on UGT1A9 and on UGT1A6 were 76.4% and 49.1%, respectively. The Ki on UGT1A3 [3] came to 890 nM.
